Test results: publication PMC5242338 (Molecular imaging and biology : MIB : the official …, 2016)
Where a SMILES comes first, the peptide text is derived from it. Bridges are numbered along the chain shown (N, C = ends). [ ]: non-standard residue; d: D form. The star is where a group is joined. NOTA = O=C(O)CN1CCN(CC(=O)O)CCN(CC(=O)*)CC1; 2Nal = N[C@@H](Cc1ccc2ccccc2c1)C(=O)O; Cit = NC(=O)NCCC[C@H](N)C(=O)O

Key:
CHO-CXCR4 cells = assay: Cell uptake, internalization and efflux of tracer; format: cell-based, Chinese hamster
How it was run: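 CHO-CXCR4 cells (F-12K, 10 % FBS) seeded at 1×10^5/well and given 11.1 kBq (0.3 µCi) tracer at 37 °C for 5–120 min. Blocking used 10 µg/well (22 µM) unlabeled peptide for 2 h. Cells were washed twice with cold PBS, lysed in 0.1 M NaOH and γ-counted. For internalization, an extra 1 min wash in 50 mM glycine/0.1 M NaCl, pH 2.8, was added. For efflux, cells were loaded for 2 h, then given tracer-free medium. Values are % of added activity, mean of three experiments ± SD.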

in vivo = assay: in vivo; design: species or system mice; conditions: mouse, iv, 100 uCi/mouse, total radioactivity
CHO-CXCR4 and CHO tumors = format: in vivo, mice

For `N=C(N)NCCC[C@H](NC(=O)[C@@H]1CSSC[C@H](NC(=O)[C@H](Cc2ccc3ccccc3c2)NC(=O)[C@H](CCCNC(=N)N)NC(=O)[C@H](CCCNC(=N)N)NC(=O)CN2CCN(CC(=O)O)CCN(CC(=O)O)CC2)C(=O)N[C@@H](Cc2ccc(O)cc2)C(=O)N[C@@H](CCCNC(N)=O)C(=O)N[C@@H](CCCCN)C(=O)N[C@H](CCCCN)C(=O)N2CCC[C@H]2C(=O)N[C@@H](Cc2ccc(O)cc2)C(=O)N[C@@H](CCCNC(=N)N)C(=O)N[C@@H](CCCNC(N)=O)C(=O)N1)C(N)=O` [Al[^18F]NOTA-T140] ({NOTA}-RR[2Nal]CY[Cit]K[dK]PYR[Cit]CR-NH2; disulfide 4-13), the “cell uptake with blocking by unlabeled peptide” value (CHO-CXCR4 cells; 2 h, 10 µg/well (22 µM) unlabeled peptide) was 5.11±0.35%, the “share of the uptake due to internalization” value (CHO-CXCR4 cells; 2 h, acid wash (glycine pH 2.8) removes surface-bound tracer) was ~50% and the “efflux from the cells” value (CHO-CXCR4 cells; after 2 h loading at 37 °C, medium replaced) was “slow”. The tissue uptake at 2 h (in vivo; biodistribution: bone) was 2.95 ± 0.74 %ID/g, the tissue uptake at 2 h (in vivo; biodistribution: kidneys) was 32.8 ± 2.62 %ID/g and the tissue uptake at 2 h (in vivo; biodistribution: liver) was 34.2 ± 4.98 %ID/g. The tissue uptake at 2 h (in vivo; biodistribution: spleen) was 6.37 ± 1.18 %ID/g, the “reduction in CHO-CXCR4 tumor uptake on blocking” value (CHO-CXCR4 and CHO tumors; co-injection of 100 µg unlabeled peptide, PET 1 h post-injection) was 50–60% and the “change of tracer uptake in the bone on blocking” value (CHO-CXCR4 and CHO tumors; mouse, in vivo) was “significantly reduced”.
